Each structure is given as a SMILES string. Activity calls are given as the source filed them. The calls are words filed in the database; no cut-off is given here.

The test system of assay [1] is HeLa. Kind of assay: Cell cycle arrest in human HeLa cells assessed as accumulation at sub G1 phase at 0.5 uM after 48 hrs using propidium iodide staining by FACS analysis. The assay is classed as functional. Put shortly: (§1)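 HeLa cells grown in DMEM/FBS, 24 h to adhere, then given 0.5 µM from DMSO stock (DMSO <0.1% in medium). Harvested at 0, 12, 24 and 48 h, PBS-washed and fixed in 70% ethanol. Stained with 50 µg/ml propidium iodide plus 100 µg/ml RNase A at 37 °C in the dark for ≥3 h. Read by flow cytometry; sub-G1 fraction scored as apoptotic.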

In assay [2] the test system is HeLa. Put plainly: Cell cycle arrest in human HeLa cells assessed as accumulation at G2 phase at 0.5 uM after 24 hrs using propidium iodide staining by FACS analysis. The assay is classed as functional. In a few lines:
as §1

Assay [3] has as its system HeLa. Put plainly: Cell cycle arrest in human HeLa cells assessed as accumulation at S phase at 0.5 uM after 48 hrs using propidium iodide staining by FACS analysis. The assay is classed as functional. Put shortly: as §1
Assay [4] concerns HeLa. Kind of assay: Cell cycle arrest in human HeLa cells assessed as accumulation at G1 phase at 0.5 uM after 12 hrs using propidium iodide staining by FACS analysis. The assay is classed as functional. In a few lines: as §1
(In flow cytometry, cells or beads pass a laser one at a time.)

Assay [5] deals with HeLa. Kind of assay: Cell cycle arrest in human HeLa cells assessed as accumulation at sub G1 phase at 0.5 uM after 24 hrs using propidium iodide staining by FACS analysis. The assay is classed as functional. Put shortly:
as §1

Assay [6] concerns HeLa. Kind of assay: Cell cycle arrest in human HeLa cells assessed as accumulation at G1 phase at 0.5 uM after 48 hrs using propidium iodide staining by FACS analysis. The assay is classed as functional. Put shortly:
as §1

Assay [7] relates to HeLa. Put plainly: Induction of apoptosis in human HeLa cells assessed as breakdown of nuclei by immunostaining method. The assay is classed as functional, cell-based. Put shortly:
(§2)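 HeLa cells exposed to 0.5 µM for 48 h. Microtubules stained with anti-α-tubulin and an Alexa Fluor 488 secondary antibody, DNA with TO-PRO-3 iodide. Fragmented nuclei scored by confocal microscopy.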

Assay [8] concerns HeLa. Put plainly: Cell cycle arrest at G2/M phase in human HeLa cells assessed as decrease in cyclin A expression at 0.5 uM after 48 hrs by Western blot analysis. The assay is classed as functional, cell-based. In a few lines: (§3)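 HeLa cells treated with 0.5 µM for 0–48 h (sampled at 0, 3, 6, 12, 24, 48 h). Whole-cell lysates made in 20 mM HEPES pH 7.2, 1% Triton X-100, 10% glycerol, 150 mM NaCl, leupeptin, 1 mM PMSF. Lysates run on SDS–PAGE, immunoblotted with the indicated antibodies, GAPDH as loading control.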
A general note: Immunoblotting shows a protein as a band on a membrane.

Assay [9] has as its system HeLa. Put plainly: Cell cycle arrest at G2/M phase in human HeLa cells assessed as increase in cyclin B1 expression at 0.5 uM after 3 to 24 hrs by Western blot analysis. The assay is classed as functional, cell-based. In a few lines:
as §3

Assay [10] relates to HeLa. Kind of assay: Inhibition of microtubule assembly in human HeLa cells assessed as loss of stabilization of microtubule bundles by immunofluorescence staining. The assay is classed as cell-based. In a few lines: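 HeLa cells given 0.25 µM for 24 h alongside DMSO vehicle and 0.1 µM taxol controls. Indirect immunofluorescence with anti-α-tubulin and an Alexa Fluor 488 secondary antibody; microtubule network imaged by spectral confocal microscopy.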

For assay [11], the system named is HeLa. Put plainly: Cell cycle arrest in human HeLa cells assessed as accumulation at G2 phase at 0.5 uM after 48 hrs using propidium iodide staining by FACS analysis. The assay is classed as functional. In a few lines: as §1
Assay [12] deals with HeLa. Put plainly: Induction of apoptosis in human HeLa cells assessed as caspase 3 cleavage at 0.5 uM. Conditions: TDE = time-dependent effect. The assay is classed as functional, cell-based. In a few lines: as §3
Assay [13] deals with HeLa. Kind of assay: Cell cycle arrest in human HeLa cells assessed as accumulation at S phase at 0.5 uM after 12 hrs using propidium iodide staining by FACS analysis. The assay is classed as functional. In a few lines:
as §1

The test system of assay [14] is HeLa. Kind of assay: Antiproliferative activity against human HeLa cells at 0.25 uM after 24 hrs. The assay is classed as functional, cell-based. In a few lines: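 HeLa cells in 96-well culture, treated for 12, 24 and 48 h, done in triplicate; after treatment, incubated 24 h more at 37 °C, 5% CO2. WST-8 (Cell Counting Kit-8) added, OD read at 450 nm after 30 min. Survival expressed relative to untreated cells; two further independent experiments.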

Assay [15] has as its system HeLa. Put plainly: Cell cycle arrest in human HeLa cells assessed as accumulation at sub G1 phase at 0.5 uM after 12 hrs using propidium iodide staining by FACS analysis. The assay is classed as functional. In a few lines:
as §1

The nature of assay [16]: Inhibition of tubulin polymerization by turbidity assay. In a few lines:
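Turbidity assay: tubulin in reaction buffer with GTP at 37 °C, test agent at 0.25 and 0.50 µM, taxol 0.1 µM as positive control. A340 read every 30 s for 60 min with gentle plate agitation.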

The subject of assay [17] is HeLa. Put plainly: Induction of apoptosis in human HeLa cells assessed as PARP cleavage after 24 to 48 hrs by Western blot analysis. The assay is classed as functional, cell-based. Put shortly:
as §3

Assay [18] deals with HeLa. Kind of assay: Induction of apoptosis in human HeLa cells assessed as caspase 7 cleavage at 0.5 uM. The assay is classed as functional, cell-based. To be noted: TDE = time-dependent effect. Put shortly:
as §3

Assay [19] has as its system HeLa. Kind of assay: Cell cycle arrest in human HeLa cells assessed as accumulation at G2 phase at 0.5 uM after 12 hrs using propidium iodide staining by FACS analysis. The assay is classed as functional. In a few lines:
as §1

In assay [20] the test system is HeLa. Put plainly: Cell cycle arrest in human HeLa cells assessed as accumulation at S phase at 0.5 uM after 24 hrs using propidium iodide staining by FACS analysis. The assay is classed as functional. Put shortly:
as §1

Assay [21] deals with HeLa. Put plainly: Induction of apoptosis in human HeLa cells assessed as fragmentation of chromosomal DNA by immunostaining method. The assay is classed as functional, cell-based. In a few lines: as §2
For assay [22], the system named is HeLa. Kind of assay: Cell cycle arrest in human HeLa cells assessed as accumulation at G1 phase at 0.5 uM after 24 hrs using propidium iodide staining by FACS analysis. The assay is classed as functional. Put shortly: as §1
Assay [23] deals with HeLa. Put plainly: Antiproliferative activity against human HeLa cells at 0.1 uM after 24 hrs. The assay is classed as functional, cell-based. In a few lines:
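HeLa cells grown in DMEM with FBS were seeded in 96-well plates and exposed for 12, 24 or 48 h to compound dissolved in DMSO (final DMSO under 0.1%). WST-8 (Cell Counting Kit-8) was added, and OD at 450 nm was read after 30 min. Survival was expressed as % of untreated control, in triplicate, with two further independent experiments.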

On to `COc1cc([C@@H]2c3cc4c(cc3C[C@H]3COC(=O)[C@@H]32)OCO4)cc(OC)c1OC` [DESOXYPODOPHYLLOTOXIN], for which the Activity was found to be 29.7% in the assay on HeLa [1]; 87.8% with HeLa [2]; 11% in the assay on HeLa [3]; 12% in the assay with HeLa [4]; 4.5% in the assay on HeLa [5]; 6.8% with HeLa [6]. Further, the Activity in the assay on HeLa [11] was 82.1%; in the assay on HeLa [12] it was “tde”; in the assay on HeLa [13], 28.9%; with HeLa [15], 0.2%; in [16] it was “Dose-dependent effect”; in the assay with HeLa [18], “tde”. In addition, the values for the Activity in the assay on HeLa [19], in the assay with HeLa [20] and with HeLa [22] were 58.9%, 8.6% and 3.5%, respectively. The result in the assay on HeLa [7], with HeLa [8], in the assay on HeLa [9], with HeLa [14], in the assay on HeLa [17] and in the assay with HeLa [21] was Active. Also, the result with HeLa [10] was inactive.

Consider `CC(=O)O[C@H]1C(=O)[C@@]2(C)[C@H]([C@H](OC(=O)c3ccccc3)[C@]3(O)C[C@H](OC(=O)[C@H](O)[C@@H](NC(=O)c4ccccc4)c4ccccc4)C(C)=C1C3(C)C)[C@]1(OC(C)=O)CO[C@@H]1C[C@@H]2O`, for which the result in the assay with HeLa [23] was Active. Moreover, the result in assay [16] was inactive.

(Values after ChEMBL document CHEMBL1153629, “Antitumor activity of deoxypodophyllotoxin isolated from Anthriscus sylvestris: Induction of G2/M cell cycle arrest and caspase-dependent apoptosis” (2009).)
